Data published in PMC3836752 (Organic letters, 2013).

How the values were obtained:
[1] = target: T1, BamL (Bacillus velezensis, UniProt D3VMM1); assay: ITC binding assay with BamL; conditions: for Kd: BamL
T1 sequence (D3VMM1 1-270): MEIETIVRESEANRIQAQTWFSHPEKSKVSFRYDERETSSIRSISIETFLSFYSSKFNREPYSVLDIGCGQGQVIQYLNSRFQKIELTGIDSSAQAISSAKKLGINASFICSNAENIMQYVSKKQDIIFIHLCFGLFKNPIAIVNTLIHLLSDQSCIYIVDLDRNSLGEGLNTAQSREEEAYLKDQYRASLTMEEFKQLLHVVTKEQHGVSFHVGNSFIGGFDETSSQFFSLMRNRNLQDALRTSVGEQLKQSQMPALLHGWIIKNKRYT
How it was run: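 Test compounds were titrated with BamL by isothermal titration calorimetry. The binding isotherms were fitted to give Kd and thermodynamic binding parameters. The same titration was applied to a minimal arginine amide ligand.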

[2] = target: T1, BamL; assay: BamL methylation assay, ESI-MS endpoint / LC-MS; format: biochemical; conditions: for conversion into dimethylated product / dimethylation by BamL: condition A: 16 h endpoint assay, BamL in the presence of SAM, ESI-MS/HRMS and LC-MS
How it was run: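 Test compounds were incubated with BamL and scored as substrates by conversion of starting material. Two conditions were used: a standard assay, and a more stringent 1 h assay (condition B) with lower enzyme and substrate concentrations for finer resolution of substrate efficiency.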

[3] = target: T1, BamL; conditions: cited from earlier work; for processing by BamL: Arg-containing tetrapeptides as substrate mimics
[4] = test system: Bacillus anthracis; conditions: against Bacillus anthracis; ref 1b; cited from earlier work

Compound | Kd [1] [nM] | conversion into dimethylated product [2] | dimethylation by BamL [2] | processing by BamL [3] | further results
C=CCOC(=O)c1csc([C@@H](N)CCCNC(=N)N)n1 [compound 2] | 2200 | left detectable levels of unconverted starting material | dimethylated by BamL | – | increase in affinity for BamL versus 17 (2 vs. 17) ([1]; addition of a single thiazole to Arg-NH2): two orders of magnitude
CCOC(=O)c1csc(-c2nc(-c3csc([C@@H](N)CCCNC(=N)N)n3)oc2C)n1 [compound 3] | 1700 | full conversion | dimethylated by BamL | – | affinity for BamL relative to monoazole 2 [1]: marginally higher affinity; thermodynamic origin of stronger interaction compared to 2 ([1]; analysis of Gibbs free energy terms, 3 compared to 2): primarily entropically driven; processing by BamL compared to 2 ([2]; 3 compared to 2, differences in affinity not solely responsible): enhanced processing; conversion into dimethylated product (reaction completeness) ([2]; condition B: more stringent 1 h assay, lower concentrations of enzyme and substrate, ESI-MS): nearly complete; reaction efficiency with BamL ([2]; three azole rings compared with one azole, conditions A and B): reaction efficiency increases substantially
N=C(N)NCCC[C@H](N)C(N)=O [compound 17, Arg-NH2] | – | – | – | – | conversion to (CH3)2-Arg-NH2 by BamL [3]: inefficiently converted
RAAA | – | – | – | unprocessed by BamL | –
RGGG | – | – | – | unprocessed by BamL | –
plantazolicin [PZN] | – | – | – | – | antibacterial action [4]: highly discriminating antibacterial action against Bacillus anthracis
